Converted amounts (≈) assume the structure as drawn. The source made the active and inactive calls. No cut-off for these calls is given here.
Key:
HCC 2998 = assay: Growth inhibition of human HCC2998 cells at 10 uM incubated for 48 hrs by sulforhodamine B assay; type: functional, cell-based
Procedure, shortened: (§1)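 NCI 60-cell-line screen at a single 10 µM dose. Cells in RPMI-1640 with 5% FBS and 2 mM L-glutamine, pre-incubated 24 h, then treated for 48 h at 37 °C. TCA fixation, sulforhodamine B staining, absorbance at 515 nm. Percentage growth calculated against time-zero and untreated controls.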

CCRF-CEM = assay: Growth inhibition of human CCRF-CEM cells at 10 uM incubated for 48 hrs by sulforhodamine B assay; type: functional, cell-based; procedure, shortened: as §1
Escherichia coli = assay: Antibacterial activity against Escherichia coli ATCC 25922 after 24 hrs by resazurin dye based microdilution assay; type: functional; conditions: ATCC 25922, 24 h
Procedure, shortened: (§2)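 MIC taken as the lowest concentration giving visible inhibition and/or by resazurin (1 mg/mL). Gentamicin was the control. Run in duplicate, repeated at least three times.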

Leishmania panamensis = assay: Antileshmanial activity against EpiR/GFP fused Leishmania panamensis MHOM/CO/87/UA140 intracellular amastigotes infected in human […] cells after 72 hrs by flow cytometric method; type: functional, cell-based; conditions: MHOM/CO/87/UA140, 72 h
Procedure, shortened: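 PMA-treated U-937 cells (3 × 10^5 cells/mL) infected with stationary-phase GFP L. panamensis promastigotes (15:1), 3 h at 34 °C, then washed. After 24 h, compounds added at 50, 12.5, 3.125 and 0.78 µg/mL for 72 h at 37 °C. EC50 by Probit; triplicate, two experiments.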

Candida albicans [1] = assay: Growth inhibition of Candida albicans ATCC 10231 at 62.5 ug/ml incubated for 48 hrs under dark condition by broth microdilution method relative to control; type: functional; conditions: ATCC 10231, 48 h, read-out: GI
Procedure, shortened: (§3)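 CLSI M27-A3 broth microdilution in RPMI-1640, DMSO ≤1%. Inoculum 1-5 × 10^3 CFU/mL. Incubated 48 h at 30 °C, dark. % inhibition = 100 − (OD405 test − sterility control)/(OD405 growth control − sterility control), with growth and sterility control wells. Triplicate.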

Plasmodium falciparum = assay: Antiplasmodial activity against chloroquine-sensitive Plasmodium falciparum 3D7 assessed as reduction in parasitic LDH activity after 48 hrs by Malstat reagent based […] method; type: functional; conditions: 3D7, 48 h
Procedure, shortened: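 Unsynchronized P. falciparum 3D7 at 0.5% parasitemia and 1% hematocrit in RPMI with 3% Albumax II. Exposed to 100, 25, 6.25 and 1.56 µg/mL for 48 h at 37 °C under 90% N2/5% CO2/5% O2. After three freeze-thaw cycles, LDH measured with Malstat and NBT/PES, 1 h in the dark, read at 650 nm. IC50 by Probit; triplicate, ≥2 experiments.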

HOP-92 = assay: Growth inhibition of human HOP92 cells at 10 uM incubated for 48 hrs by sulforhodamine B assay; type: functional, cell-based
Procedure, shortened: (§4)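 NCI 60-line panel, single 10 μM dose. Cells were grown in RPMI-1640 with 5% FBS and 2 mM L-glutamine and pre-incubated 24 h before compound addition (DMSO stock). Exposure was 48 h at 37 °C, 5% CO2. Cells were fixed with cold TCA (10% final), stained with 0.4% SRB, bound dye dissolved in 10 mM Tris base, A515 read. Growth was taken relative to time-zero and untreated control plates.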

OVCAR-4 = assay: Growth inhibition of human OVCAR4 cells at 10 uM incubated for 48 hrs by sulforhodamine B assay; type: functional, cell-based; procedure, shortened: as §4
Cryptococcus neoformans [2] = assay: Growth inhibition of Cryptococcus neoformans ATCC 32264 at 31.25 ug/ml incubated for 48 hrs under dark condition by broth microdilution method relative to control; type: functional; conditions: ATCC 32264, 48 h, read-out: GI; procedure, shortened: as §3
A498 = assay: Growth inhibition of human A498 cells at 10 uM incubated for 48 hrs by sulforhodamine B assay; type: functional, cell-based; procedure, shortened: as §1
EKVX = assay: Growth inhibition of human EKVX cells at 10 uM incubated for 48 hrs by sulforhodamine B assay; type: functional, cell-based; procedure, shortened: as §1
Pseudomonas aeruginosa = assay: Antibacterial activity against Pseudomonas aeruginosa ATCC 27853 after 24 hrs by resazurin dye based microdilution assay; type: functional; conditions: ATCC 27853, 24 h; procedure, shortened: as §2
Neisseria gonorrhoeae = assay: Antibacterial activity against beta lactamase positive Neisseria gonorrhoeae ATCC 31426 by oxidase test; type: functional
Procedure, shortened: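 Agar dilution MIC on GC agar with 1% isovitalex containing increasing compound concentrations. Plates inoculated with about 1×10^4 CFU (5 µL). MIC is the lowest concentration that inhibited growth, with growth confirmed by oxidase test. Run in duplicate, repeated at least three times.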

HT-29 = assay: Growth inhibition of human HT-29 cells at 10 uM incubated for 48 hrs by sulforhodamine B assay; type: functional, cell-based; procedure, shortened: as §4
COLO 205 = assay: Growth inhibition of human COLO205 cells at 10 uM incubated for 48 hrs by sulforhodamine B assay; type: functional, cell-based; procedure, shortened: as §1
UO-31 = assay: Growth inhibition of human UO31 cells at 10 uM incubated for 48 hrs by sulforhodamine B assay; type: functional, cell-based
Procedure, shortened: (§5)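 NCI-60 single-dose screen at 10 µM for 48 h. Cells were grown in RPMI-1640 with 5% FBS and 2 mM L-glutamine and preincubated 24 h before compound. Time-zero plates were TCA-fixed at compound addition. After exposure, cells were TCA-fixed, stained with SRB and read at 515 nm. Percentage growth was calculated against time-zero and untreated-control absorbances.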

NCI-H522 = assay: Growth inhibition of human NCI-H522 cells at 10 uM incubated for 48 hrs by sulforhodamine B assay; type: functional, cell-based; procedure, shortened: as §4
Cryptococcus neoformans [3] = assay: Growth inhibition of Cryptococcus neoformans ATCC 32264 at 15.62 ug/ml incubated for 48 hrs under dark condition by broth microdilution method relative to control; type: functional; conditions: ATCC 32264, 48 h, read-out: GI; procedure, shortened: as §3
SN12C = assay: Growth inhibition of human SN12C cells at 10 uM incubated for 48 hrs by sulforhodamine B assay; type: functional, cell-based; procedure, shortened: as §5
Cryptococcus neoformans [4] = assay: Growth inhibition of Cryptococcus neoformans ATCC 32264 at 250 ug/ml incubated for 48 hrs under dark condition by broth microdilution method relative to control; type: functional; conditions: ATCC 32264, 48 h, read-out: GI; procedure, shortened: as §3
UACC-257 = assay: Growth inhibition of human UACC257 cells at 10 uM incubated for 48 hrs by sulforhodamine B assay; type: functional, cell-based; procedure, shortened: as §5
Candida albicans [5] = assay: Growth inhibition of Candida albicans ATCC 10231 at 250 ug/ml incubated for 48 hrs under dark condition by broth microdilution method relative to control; type: functional; conditions: ATCC 10231, 48 h, read-out: GI; procedure, shortened: as §3
Cryptococcus neoformans [6] = assay: Growth inhibition of Cryptococcus neoformans ATCC 32264 at 7.8 ug/ml incubated for 48 hrs under dark condition by broth microdilution method relative to control; type: functional; conditions: ATCC 32264, 48 h, read-out: GI; procedure, shortened: as §3
MDA-MB-468 = assay: Growth inhibition of human MDA-MB-468 cells at 10 uM incubated for 48 hrs by sulforhodamine B assay; type: functional, cell-based; procedure, shortened: as §4
MDA-MB-435 = assay: Growth inhibition of human MDA-MB-435 cells at 10 uM incubated for 48 hrs by sulforhodamine B assay; type: functional, cell-based; procedure, shortened: as §4

SMILES | growth inhibition (GI) (HCC 2998) | growth inhibition (GI) (CCRF-CEM) | MIC (Escherichia coli) [µg/mL] | EC50 (Leishmania panamensis) [µg/mL] | inhibition of growth at 62.5 µg/mL (Candida albicans [1]) [%] | EC50 (Plasmodium falciparum) [µg/mL] | growth inhibition (GI) (HOP-92) | growth inhibition (GI) (OVCAR-4) | inhibition of growth at 31.25 µg/mL (Cryptococcus neoformans [2]) [%] | growth inhibition (GI) (A498) | growth inhibition (GI) (EKVX) | MIC (Pseudomonas aeruginosa) [µg/mL] | MIC (Neisseria gonorrhoeae) [µg/mL] | growth inhibition (GI) (HT-29) | growth inhibition (GI) (COLO 205) | growth inhibition (GI) (UO-31) | growth inhibition (GI) (NCI-H522) | inhibition of growth at 15.62 µg/mL (Cryptococcus neoformans [3]) [%] | growth inhibition (GI) (SN12C) | inhibition of growth at 250 µg/mL (Cryptococcus neoformans [4]) [%] | also measured
COc1cc(C2=NN(c3ccc(Cl)cc3)C(c3cccc(Nc4ccnc5cc(Cl)ccc45)c3)C2)cc(OC)c1OC (stereo not given) | inactive | inactive | > 1000 | 21.3 (≈ 35.5 µM) | 12.2 | 44.6 (≈ 74.3 µM) | inactive | inactive | 12.5 | inactive | inactive | > 1000 | > 1000 | inactive | inactive | inactive | inactive | 12.2 | inactive | 21.7 | growth inhibition (GI) (UACC-257): inactive; inhibition of growth at 250 µg/mL (Candida albicans [5]): 26.5%; inhibition of growth at 7.8 µg/mL (Cryptococcus neoformans [6]): 10.4%; growth inhibition (GI) (MDA-MB-468): inactive; growth inhibition (GI) (MDA-MB-435): inactive
COc1ccc(C2=NN(c3ccc(Cl)cc3)C(c3cccc(Nc4ccnc5cc(Cl)ccc45)c3)C2)cc1 (stereo not given) | inactive | inactive | > 1000 | 27.7 (≈ 51.4 µM) | 5.46 | 44.6 (≈ 82.6 µM) | inactive | inactive | 13.1 | inactive | inactive | > 1000 | > 1000 | inactive | inactive | inactive | inactive | 12.6 | inactive | 58.2 | growth inhibition (GI) (UACC-257): inactive; inhibition of growth at 250 µg/mL (Candida albicans [5]): 3.08%; inhibition of growth at 7.8 µg/mL (Cryptococcus neoformans [6]): 10.1%; growth inhibition (GI) (MDA-MB-468): inactive; growth inhibition (GI) (MDA-MB-435): inactive
Clc1ccc(C2=NN(c3ccc(Cl)cc3)C(c3cccc(Nc4ccnc5cc(Cl)ccc45)c3)C2)cc1 (stereo not given) | inactive | inactive | > 1000 | 91.4 (≈ 168 µM) | 11.8 | 10.3 (≈ 18.9 µM) | inactive | inactive | 24.3 | inactive | inactive | > 1000 | > 1000 | inactive | inactive | inactive | inactive | 23.1 | inactive | 53 | growth inhibition (GI) (UACC-257): inactive; inhibition of growth at 250 µg/mL (Candida albicans [5]): 40.4%; inhibition of growth at 7.8 µg/mL (Cryptococcus neoformans [6]): 18.4%; growth inhibition (GI) (MDA-MB-468): inactive; growth inhibition (GI) (MDA-MB-435): inactive
Clc1ccc(C2=NN(c3ccccc3)C(c3cccc(Nc4ccnc5cc(Cl)ccc45)c3)C2)cc1 (stereo not given) | inactive | inactive | > 1000 | 11.7 (≈ 22.9 µM) | 7.77 | 11.7 (≈ 23 µM) | inactive | inactive | 0 | inactive | inactive | > 1000 | > 1000 | inactive | inactive | inactive | inactive | 0 | inactive | 19.8 | growth inhibition (GI) (UACC-257): inactive; inhibition of growth at 250 µg/mL (Candida albicans [5]): 19.8%; inhibition of growth at 7.8 µg/mL (Cryptococcus neoformans [6]): 0%; growth inhibition (GI) (MDA-MB-468): inactive; growth inhibition (GI) (MDA-MB-435): inactive

From ChEMBL document CHEMBL4038284, “Synthesis of novel quinoline-based 4,5-dihydro-1H-pyrazoles as potential anticancer, antifungal, antibacterial and antiprotozoal agents” (Eur J Med Chem, 2017)
